Screens from PubChem BioAssay.
GSTO1 inh: blocks human GSTO1 in RBBP9 counter-screen. AID 1974. 300,000 tested, 1.1% active. P78417. recombinant GSTO1, activity-based probe fluorescence polarization. inhibition, % at 5.96 µM;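 active = inhibition above the campaign mean inhibition plus 3 SD, cut at about 35% in these data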
Target sequence (P78417 whole entry, looked up): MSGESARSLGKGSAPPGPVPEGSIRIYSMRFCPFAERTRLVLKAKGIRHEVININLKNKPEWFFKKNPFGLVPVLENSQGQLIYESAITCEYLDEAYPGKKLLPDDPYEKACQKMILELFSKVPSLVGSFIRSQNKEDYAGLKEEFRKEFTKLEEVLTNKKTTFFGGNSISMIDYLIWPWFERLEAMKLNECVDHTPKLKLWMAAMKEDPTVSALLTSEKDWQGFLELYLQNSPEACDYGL
Apaf1 inhib: inhibitors of human Apaf-1 apoptosome; O14727; reconstituted apoptosome caspase-3 activity, DEVD-Rh110 fluorescence; inhibition, % at 20 µM; 330,000 tested, 0.71% active; active = inhibition of at least 40% at 20 µM
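System: reconstituted apoptosome with Apaf-1, cytochrome c, caspase-9, procaspase-3, dATP; Signal: Rh110 fluorescence intensity; Schedule: 30 min compound preincubation, 50 min activation, room temperature; Reagent: cytochrome c trigger plus (Z-DEVD)2-Rh110 caspase-3 substrate.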
HKDC1 inh: HKDC1 (human) hexokinase inhibition; recombinant HKDC1, G6PDH/diaphorase resazurin coupled fluorescence; inhibition, % at 20 µM; 340,000 tested, 0.16% active; AID 493160;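 active = inhibition above about 35% when tested at 20 µM, limit read from the data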
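Test system: Recombinant HKDC1 (HK5) hexokinase enzyme, produced in-house | Input: HKDC1 at 5 µg/mL | Buffer or medium: Tris pH 8.0 buffer with MgCl2, Tween-20, BSA, BME | Schedule: 90 min reaction incubation at room temperature, dark | Technique: Resazurin-to-resorufin fluorescence via G6PDH and diaphorase coupling, 525/613 nm | Controls: DMSO wells with and without enzyme mix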
Redox H2O2 prof: compounds producing H2O2 with reducing agent – biochemical, NIH compound library profiling, artefact control for MLSCN library redox annotation, primary screen | activation, % at 10 µM | 200,000 tested, 0.03% active | AID 878 | DTT-dependent redox cycling H2O2, phenol red/HRP absorbance; 100% = 100 µM peroxide control, 0% = buffer;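 active = activation of at least 50% relative to the plate's high and low controls in the primary single-dose screen; inactive = activation below 50%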;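 note: compound incubated with DTT at 0.8 mM final as the reducing agent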
SUMO HTRF inh: blocks human SUMOylation mediated by UBC9; HTRF SUMOylation assay, SAE1/SAE2 + UBC9, in vitro; P63279; 290,000 tested, 0.36% active; AID 2006; inhibition, % at 35 µM; in the data active = inhibition above about 50%, passing the limit was not always enough
Target sequence (P63279 whole entry, looked up): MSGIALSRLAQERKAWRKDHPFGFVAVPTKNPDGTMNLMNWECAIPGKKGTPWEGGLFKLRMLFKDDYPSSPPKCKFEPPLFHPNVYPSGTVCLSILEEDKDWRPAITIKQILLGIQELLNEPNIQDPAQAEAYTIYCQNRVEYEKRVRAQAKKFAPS
Each line names hits and unclear results; the compound was inactive in the other large screens. Most compounds without a hit are left out; they make up all but 1.4% or so of the library.

CC1=NN(c2ccc(Cl)c(C(=O)O)c2)C(=O)C1	GSTO1 inh 72.2, SUMO HTRF inh 90.1
O=C(COC(=O)C1=NN(c2ccccc2)C(=O)CC1)NCc1ccccc1Cl	none (no result: GSTO1 inh, Redox H2O2 prof, SUMO HTRF inh)
CCN1CCN(C(CNS(=O)(=O)c2ccccc2)c2ccccc2)CC1 (configuration not stated)	none (no result: Redox H2O2 prof)
Clc1nc(NCCc2ccccc2)c2cn[nH]c2n1	none (no result: GSTO1 inh, Apaf1 inhib, Redox H2O2 prof, SUMO HTRF inh)
O=C1C(=C(c2ccccc2)c2ccccc2)Nc2ccccc21	none
COc1cccc(NC(=O)Nc2cccc(C(=O)O)c2)c1	none
Cc1noc(C)c1COc1ccccc1C(=O)N(C)CC(=O)Nc1ccc(F)cc1	none (no result: Redox H2O2 prof, SUMO HTRF inh)
Nc1cccnc1Sc1cccc(Cl)c1	Apaf1 inhib 76.2
Cc1c(C(=O)NCCC2=CCCCC2)oc2ccc(S(=O)(=O)N3CCOCC3)cc12	none
O=C(COC(=O)COc1ccccc1[N+](=O)[O-])NC1CCCCC1	none (no result: GSTO1 inh, Redox H2O2 prof, SUMO HTRF inh)
O=C1C(NS(=O)(=O)c2cccs2)=C(N2CCOCC2)C(=O)c2ccccc21	none (no result: Redox H2O2 prof)
O=C(COC(=O)CC1SC(N2CCCC2)=NC1=O)Nc1ccc(Br)cc1 (configuration not stated)	none (no result: GSTO1 inh, Redox H2O2 prof, SUMO HTRF inh)
Nc1ccc(O)cc1	GSTO1 inh 98 (no result: Apaf1 inhib, HKDC1 inh, Redox H2O2 prof, SUMO HTRF inh)
N#Cc1ccccc1N1CCN(C(=O)c2ccc(NC(=O)c3ccc(Br)o3)cc2)CC1	none (no result: Redox H2O2 prof, SUMO HTRF inh)
CCN(CC)CCOC(=O)c1ccc(NC(=O)CCCN2C(=O)/C(=C\c3cccs3)SC2=S)cc1	Apaf1 inhib 60 (no result: Redox H2O2 prof)
COc1ccc(O[C@H]2C=C[C@@H](c3ccccc3)O[C@@H]2COC(=O)CC/C(C)=N/O[C@@H](C)c2cc(-c3c(C)cc(C)cc3C)no2)cc1	none (no result: GSTO1 inh, HKDC1 inh)
CCN1C(=O)/C(=C/C2=Cc3ccccc3OC2C)SC1=S (configuration not stated)	none (no result: Redox H2O2 prof)
COc1ccc(OCC(=O)NNC(=O)c2ccc3c(=O)n4c(nc3c2)CCC4)cc1	GSTO1 inh 37.2 (no result: Redox H2O2 prof)
COc1ccc(Br)cc1/C=c1\sc2nc(-c3ccco3)nn2c1=O	SUMO HTRF inh 52 (no result: Redox H2O2 prof)
COc1ccc(-c2noc(CNS(=O)(=O)c3ccc(NC(C)=O)cc3)n2)cc1	GSTO1 inh 37 (no result: Redox H2O2 prof)
COc1ccc(N2CSC3=C(C#N)C(c4cc(OC)c(OC)cc4OC)CC(=O)N3C2)c(OC)c1 (configuration not stated)	GSTO1 inh 38.7
Cc1ccc(NC(=S)NNC(=S)Nc2ccc(C)cc2C)cc1	GSTO1 inh 47.4
Nc1c(C(=O)N/N=C/c2ccc(Cl)cc2)cnn1-c1ccccc1	none (no result: Redox H2O2 prof)
CC(C)CCCN1C(N(C)C)=NC[C@@H]1C	none (no result: Redox H2O2 prof, SUMO HTRF inh)
O=C(O)C(S)C(S)C(=O)O (configuration not stated)	GSTO1 inh 64 (no result: Apaf1 inhib, Redox H2O2 prof, SUMO HTRF inh)
Cc1ccc(S(=O)(=O)N2CCOCC2)cc1NC(=O)CNC1CCCC1	none (no result: Redox H2O2 prof)
O=C(COc1cccnc1[N+](=O)[O-])c1ccc(Cl)s1	GSTO1 inh 35.4 (no result: Redox H2O2 prof)
O=C1/C(=C/C=C/c2ccco2)SC(=S)N1NS(=O)(=O)c1ccccc1	SUMO HTRF inh 60 (no result: Redox H2O2 prof)
O=[N+]([O-])c1ccc(/C=N/n2c(CO)nc3ccccc32)s1	GSTO1 inh 37
C/C(=C\c1ccccc1)C1Nc2cccc3cccc(c23)N1	Apaf1 inhib 41 (no result: GSTO1 inh, HKDC1 inh, Redox H2O2 prof, SUMO HTRF inh)
Cn1c(SCC(=O)c2cc(Cl)c(Cl)s2)nnc1-c1ccco1	GSTO1 inh 44 (no result: Redox H2O2 prof)
CC1(OC(=O)C2CCCC2)C(=O)C=C2C=C(C3CC3)OC=C2C1=O (configuration not stated)	none (no result: HKDC1 inh, Redox H2O2 prof, SUMO HTRF inh)
CCC(NC(=O)Cc1c(C)c2cc3c(cc2oc1=O)OC(C)(C)CC3)C(=O)O (configuration not stated)	none (no result: Redox H2O2 prof)
COc1ccccc1C(=O)Nc1ccc(OCC(=O)N2CCCCC2C)cc1 (configuration not stated)	none (no result: GSTO1 inh, Redox H2O2 prof, SUMO HTRF inh)
CN(C)C(=O)c1ccc2c(c1[N+](=O)[O-])C(=O)c1ccccc1C2=O	GSTO1 inh 36
